Measurements as given in ChEMBL document CHEMBL4261538, “Synthesis and molecular docking studies of xanthone attached amino acids as potential antimicrobial and anti-inflammatory agents” (Medchemcomm, 2017).
Values after ≈ are worked out from the molar mass of the structure shown. Active and inactive are the calls of the source. The rule behind the calls is not given here.

Columns and labels:
Bacillus subtilis [1] = experiment: Antibacterial activity against Bacillus subtilis at 25 ug/ml incubated for 24 hrs by agar well diffusion method; type: functional; conditions: for zone of inhibition at 25 µg/mL: read-out: DIZ
Procedure, shortened: (§1)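 Bacteria grown in nutrient broth at 37 °C for 24 h, then subcultured at room temperature. Compounds dissolved in DMSO at 5 mg mL⁻¹ and 5–20 µL added to 6 mm wells, giving 25, 50, 75, 100 µg per well. Gentamicin was the positive control and DMSO the negative control. Plates held at 37 °C for 24 h, then inhibition zone diameter (mm) measured. Values are means of three determinations.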

Candida albicans [2] = experiment: Antifungal activity against Candida albicans at 25 ug/ml incubated for 48 hrs by agar well diffusion method; type: functional; conditions: for zone of inhibition at 25 µg/mL: read-out: DIZ
Procedure, shortened: (§2)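 Compounds dissolved in DMSO at 5 mg mL⁻¹ and 5–20 µL added to 6 mm wells, giving 25, 50, 75, 100 µg per well. Bavistin was the positive control and DMSO the negative control. Plates incubated at 28 °C for 48 h, then inhibition zone diameter (mm) measured. Values are means of three determinations.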

Staphylococcus aureus [3] = experiment: Antibacterial activity against Staphylococcus aureus at 50 ug/ml incubated for 24 hrs by agar well diffusion method; type: functional; conditions: read-out: DIZ; procedure, shortened: as §1
Fusarium oxysporum [4] = experiment: Antifungal activity against Fusarium oxysporum at 25 ug/ml incubated for 48 hrs by agar well diffusion method; type: functional; conditions: for zone of inhibition at 25 µg/mL: read-out: DIZ; procedure, shortened: as §2
Klebsiella pneumoniae [5] = experiment: Antibacterial activity against Klebsiella pneumoniae at 100 ug/ml incubated for 24 hrs by agar well diffusion method; type: functional; conditions: for zone of inhibition at 100 µg/mL: read-out: DIZ; procedure, shortened: as §1
Aspergillus niger [6] = experiment: Antifungal activity against Aspergillus niger at 100 ug/ml incubated for 48 hrs by agar well diffusion method; type: functional; conditions: read-out: DIZ; procedure, shortened: as §2
Klebsiella pneumoniae [7] = experiment: Antibacterial activity against Klebsiella pneumoniae at 75 ug/ml incubated for 24 hrs by agar well diffusion method; type: functional; conditions: for zone of inhibition at 75 µg/mL: read-out: DIZ; procedure, shortened: as §1
Candida albicans [8] = experiment: Antifungal activity against Candida albicans at 75 ug/ml incubated for 48 hrs by agar well diffusion method; type: functional; conditions: read-out: DIZ; procedure, shortened: as §2
Erythrocyte = experiment: Anti-inflammatory activity in human RBC assessed as inhibition of hypotonic solution-induced hemolysis after 10 mins by spectrophotometric method; type: functional, cell-based
Procedure, shortened: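 Human blood (heparinized) washed with 0.9% saline, packed cells made into a 40% v/v stock in isotonic phosphate buffer (154 mM NaCl, 10 mM sodium phosphate, pH 7.4). Stock RBC mixed with hypotonic buffer (50 mM NaCl, 10 mM phosphate, pH 7.4) plus sample at 20–100 µg mL⁻¹.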

Aspergillus niger [9] = experiment: Antifungal activity against Aspergillus niger at 50 ug/ml incubated for 48 hrs by agar well diffusion method; type: functional; conditions: read-out: DIZ; procedure, shortened: as §2
Escherichia coli [10] = experiment: Antibacterial activity against Escherichia coli at 25 ug/ml incubated for 24 hrs by agar well diffusion method; type: functional; conditions: read-out: DIZ; procedure, shortened: as §1
Fusarium oxysporum [11] = experiment: Antifungal activity against Fusarium oxysporum at 100 ug/ml incubated for 48 hrs by agar well diffusion method; type: functional; conditions: read-out: DIZ; procedure, shortened: as §2
Bacillus subtilis [12] = experiment: Antibacterial activity against Bacillus subtilis at 50 ug/ml incubated for 24 hrs by agar well diffusion method; type: functional; conditions: for zone of inhibition at 50 µg/mL: read-out: DIZ; procedure, shortened: as §1
Aspergillus niger [13] = experiment: Antifungal activity against Aspergillus niger at 75 ug/ml incubated for 48 hrs by agar well diffusion method; type: functional; conditions: read-out: DIZ; procedure, shortened: as §2
Klebsiella pneumoniae [14] = experiment: Antibacterial activity against Klebsiella pneumoniae at 50 ug/ml incubated for 24 hrs by agar well diffusion method; type: functional; conditions: for zone of inhibition at 50 µg/mL: read-out: DIZ; procedure, shortened: as §1
Escherichia coli [15] = experiment: Antibacterial activity against Escherichia coli at 100 ug/ml incubated for 24 hrs by agar well diffusion method; type: functional; conditions: read-out: DIZ; procedure, shortened: as §1
Klebsiella pneumoniae [16] = experiment: Antibacterial activity against Klebsiella pneumoniae at 25 ug/ml incubated for 24 hrs by agar well diffusion method; type: functional; conditions: for zone of inhibition at 25 µg/mL: read-out: DIZ; procedure, shortened: as §1
Staphylococcus aureus [17] = experiment: Antibacterial activity against Staphylococcus aureus at 25 ug/ml incubated for 24 hrs by agar well diffusion method; type: functional; conditions: read-out: DIZ; procedure, shortened: as §1
Staphylococcus aureus [18] = experiment: Antibacterial activity against Staphylococcus aureus at 75 ug/ml incubated for 24 hrs by agar well diffusion method; type: functional; conditions: read-out: DIZ; procedure, shortened: as §1
Fusarium oxysporum [19] = experiment: Antifungal activity against Fusarium oxysporum at 75 ug/ml incubated for 48 hrs by agar well diffusion method; type: functional; conditions: read-out: DIZ; procedure, shortened: as §2
Escherichia coli [20] = experiment: Antibacterial activity against Escherichia coli at 50 ug/ml incubated for 24 hrs by agar well diffusion method; type: functional; conditions: read-out: DIZ; procedure, shortened: as §1
Candida albicans [21] = experiment: Antifungal activity against Candida albicans at 100 ug/ml incubated for 48 hrs by agar well diffusion method; type: functional; conditions: read-out: DIZ; procedure, shortened: as §2
Bacillus subtilis [22] = experiment: Antibacterial activity against Bacillus subtilis at 75 ug/ml incubated for 24 hrs by agar well diffusion method; type: functional; conditions: read-out: DIZ; procedure, shortened: as §1
Escherichia coli [23] = experiment: Antibacterial activity against Escherichia coli at 75 ug/ml incubated for 24 hrs by agar well diffusion method; type: functional; conditions: read-out: DIZ; procedure, shortened: as §1
Aspergillus niger [24] = experiment: Antifungal activity against Aspergillus niger at 25 ug/ml incubated for 48 hrs by agar well diffusion method; type: functional; conditions: read-out: DIZ; procedure, shortened: as §2
Bacillus subtilis [25] = experiment: Antibacterial activity against Bacillus subtilis at 100 ug/ml incubated for 24 hrs by agar well diffusion method; type: functional; conditions: read-out: DIZ; procedure, shortened: as §1
Staphylococcus aureus [26] = experiment: Antibacterial activity against Staphylococcus aureus at 100 ug/ml incubated for 24 hrs by agar well diffusion method; type: functional; conditions: read-out: DIZ; procedure, shortened: as §1
Candida albicans [27] = experiment: Antifungal activity against Candida albicans at 50 ug/ml incubated for 48 hrs by agar well diffusion method; type: functional; conditions: for zone of inhibition at 50 µg/mL: read-out: DIZ; procedure, shortened: as §2
Fusarium oxysporum [28] = experiment: Antifungal activity against Fusarium oxysporum at 50 ug/ml incubated for 48 hrs by agar well diffusion method; type: functional; conditions: for zone of inhibition at 50 µg/mL: read-out: DIZ; procedure, shortened: as §2

Structure (SMILES)	zone of inhibition at 25 µg/mL (Bacillus subtilis [1]) [mm]	zone of inhibition at 50 µg/mL (Staphylococcus aureus [3]) [mm]	zone of inhibition at 100 µg/mL (Aspergillus niger [6]) [mm]	zone of inhibition at 75 µg/mL (Candida albicans [8]) [mm]	IC50 (Erythrocyte) [µg/mL]	zone of inhibition at 50 µg/mL (Aspergillus niger [9]) [mm]	zone of inhibition at 25 µg/mL (Escherichia coli [10]) [mm]	zone of inhibition at 100 µg/mL (Fusarium oxysporum [11]) [mm]	zone of inhibition at 75 µg/mL (Aspergillus niger [13]) [mm]	zone of inhibition at 100 µg/mL (Escherichia coli [15]) [mm]	zone of inhibition at 25 µg/mL (Staphylococcus aureus [17]) [mm]	zone of inhibition at 75 µg/mL (Staphylococcus aureus [18]) [mm]	zone of inhibition at 75 µg/mL (Fusarium oxysporum [19]) [mm]	zone of inhibition at 50 µg/mL (Escherichia coli [20]) [mm]	zone of inhibition at 100 µg/mL (Candida albicans [21]) [mm]	zone of inhibition at 75 µg/mL (Bacillus subtilis [22]) [mm]	zone of inhibition at 75 µg/mL (Escherichia coli [23]) [mm]	zone of inhibition at 25 µg/mL (Aspergillus niger [24]) [mm]	zone of inhibition at 100 µg/mL (Bacillus subtilis [25]) [mm]	zone of inhibition at 100 µg/mL (Staphylococcus aureus [26]) [mm]	other results
CC(C)[C@H](N)C(=O)Oc1ccc2c(=O)c3ccccc3oc2c1.Cl	10	17	21	16	82	12	11	21	17	23	14	21	19	15	19	20	19	9	24	24	zone of inhibition at 25 µg/mL (Candida albicans [2]): 8 mm; zone of inhibition at 25 µg/mL (Fusarium oxysporum [4]): 10 mm; zone of inhibition at 100 µg/mL (Klebsiella pneumoniae [5]): 27 mm; zone of inhibition at 75 µg/mL (Klebsiella pneumoniae [7]): 21 mm; zone of inhibition at 50 µg/mL (Bacillus subtilis [12]): 15 mm; zone of inhibition at 50 µg/mL (Klebsiella pneumoniae [14]): 12 mm; zone of inhibition at 25 µg/mL (Klebsiella pneumoniae [16]): 16 mm; zone of inhibition at 50 µg/mL (Candida albicans [27]): 11 mm; zone of inhibition at 50 µg/mL (Fusarium oxysporum [28]): 15 mm
O=c1c2ccccc2oc2cc(O)ccc12		7	11	6	90 (≈ 424 µM)	7	3	9	9	13	4	11	5	7	10	6	11	4	10	14	diameter of the inhibition zone (DIZ) (Bacillus subtilis [1]): inactive; diameter of the inhibition zone (DIZ) (Candida albicans [2]): inactive; diameter of the inhibition zone (DIZ) (Fusarium oxysporum [4]): inactive; diameter of the inhibition zone (DIZ) (Klebsiella pneumoniae [5]): inactive; diameter of the inhibition zone (DIZ) (Klebsiella pneumoniae [7]): inactive; diameter of the inhibition zone (DIZ) (Bacillus subtilis [12]): inactive; diameter of the inhibition zone (DIZ) (Klebsiella pneumoniae [14]): inactive; diameter of the inhibition zone (DIZ) (Klebsiella pneumoniae [16]): inactive; diameter of the inhibition zone (DIZ) (Candida albicans [27]): inactive; diameter of the inhibition zone (DIZ) (Fusarium oxysporum [28]): inactive
CC(C)(C)OC(=O)NCC(=O)Oc1ccc2c(=O)c3ccccc3oc2c1	6	12	15	14	66 (≈ 179 µM)	9	7	15	12	21	7	16	13	3	16	16	16	5	20	22	zone of inhibition at 25 µg/mL (Candida albicans [2]): 7 mm; zone of inhibition at 25 µg/mL (Fusarium oxysporum [4]): 4 mm; zone of inhibition at 100 µg/mL (Klebsiella pneumoniae [5]): 23 mm; zone of inhibition at 75 µg/mL (Klebsiella pneumoniae [7]): 17 mm; zone of inhibition at 50 µg/mL (Bacillus subtilis [12]): 12 mm; zone of inhibition at 50 µg/mL (Klebsiella pneumoniae [14]): 12 mm; zone of inhibition at 25 µg/mL (Klebsiella pneumoniae [16]): 16 mm; zone of inhibition at 50 µg/mL (Candida albicans [27]): 10 mm; zone of inhibition at 50 µg/mL (Fusarium oxysporum [28]): 9 mm
